In brackets after ≈: the same amount, converted by molar mass.
Assays:
Pseudomonas aeruginosa [1] = experiment: Antibacterial activity against Pseudomonas aeruginosa ATCC 27853 after 72 hrs by serial sub-cultivation method; format: functional; details: ATCC 27853, 72 h
In short: (§1)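 MBC was found by serial sub-cultivation of 2 µl from the MIC wells into plates holding 100 µl broth per well, then incubation for 72 h. MBC is the lowest concentration with no visible growth, i.e. 99.5% killing of the original inoculum. Bacterial inoculum was 1.0 × 10^4 cfu per well in LB broth. Duplicate, repeated three times.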

Aspergillus flavus [2] = experiment: Antifungal activity against Aspergillus flavus ATCC 9643 after 72 hrs by serial dilution method; format: functional; details: ATCC 9643, 72 h
In short: (§2)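 Fungi were kept on malt agar at 4 °C and sub-cultured monthly. Spores were washed off the agar with sterile 0.85% saline containing 0.1% Tween 80 (v/v). Modified microdilution in 96-well plates. MIC is the lowest concentration with no visible growth under the binocular microscope. Inoculum checked on malt agar for contamination and validity.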

Micrococcus flavus [3] = experiment: Antibacterial activity against Micrococcus flavus ATCC 10240 after 24 hrs; format: functional; details: ATCC 10240, 24 h
In short: (§3)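 Broth microdilution MIC in 96-well plates. Compounds in LB broth with bacterial inoculum of 1.0 × 10^4 cfu per well, from suspensions adjusted with sterile saline to 1.0 × 10⁵ CFU/ml. Incubated 24 h at […] as printed. MIC taken as the lowest concentration with no visible growth under the binocular microscope. OD at 655 nm also read against blank. Streptomycin and ampicillin as positive controls. Duplicate, repeated three times.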

Bacillus cereus [4] = experiment: Antibacterial activity against Bacillus cereus clinical isolate after 24 hrs; format: functional; in short: as §3
Penicillium ochrochloron [5] = experiment: Antifungal activity against Penicillium ochrochloron ATCC 9112 after 72 hrs by serial dilution method; format: functional; details: ATCC 9112, 72 h; in short: as §2
Escherichia coli [6] = experiment: Antibacterial activity against Escherichia coli ATCC 35210 after 72 hrs by serial sub-cultivation method; format: functional; details: ATCC 35210, 72 h; in short: as §1
Talaromyces funiculosus [7] = experiment: Antifungal activity against Penicillium funiculosum ATCC 36839 after 72 hrs by serial sub-cultivation method; format: functional; details: ATCC 36839, 72 h
In short: (§4)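 MFC was found by serial sub-cultivation of 2 µl into plates holding 100 µl broth per well, then incubation 72 h at 28 °C. MFC is the lowest concentration with no visible growth, taken as 99.5% killing of the original inoculum. Spore inocula came from malt agar cultures washed with 0.85% saline and 0.1% Tween 80.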

Pseudomonas aeruginosa [8] = experiment: Antibacterial activity against Pseudomonas aeruginosa ATCC 27853 after 24 hrs; format: functional; details: ATCC 27853, 24 h; in short: as §3
Aspergillus fumigatus [9] = experiment: Antifungal activity against Aspergillus fumigatus plant isolate after 72 hrs by serial dilution method
Fulvia fulva [10] = experiment: Antifungal activity against Fulvia fulva TK 5318 after 72 hrs by serial sub-cultivation method; format: functional; details: TK 5318, 72 h; in short: as §4
Aspergillus niger [11] = experiment: Antifungal activity against Aspergillus niger ATCC 6275 after 72 hrs by serial sub-cultivation method; format: functional; details: ATCC 6275, 72 h; in short: as §4
Trichoderma viride [12] = experiment: Antifungal activity against Trichoderma viride IAM 5061 after 72 hrs by serial dilution method; format: functional; details: IAM 5061, 72 h; in short: as §2
Staphylococcus aureus [13] = experiment: Antibacterial activity against Staphylococcus aureus ATCC 6538 after 24 hrs; format: functional; details: ATCC 6538, 24 h; in short: as §3
Aspergillus fumigatus [14] = experiment: Antifungal activity against Aspergillus fumigatus plant isolate after 72 hrs by serial sub-cultivation method
Escherichia coli [15] = experiment: Antibacterial activity against Escherichia coli ATCC 35210 after 24 hrs; format: functional; details: ATCC 35210, 24 h; in short: as §3
Aspergillus niger [16] = experiment: Antifungal activity against Aspergillus niger ATCC 6275 after 72 hrs by serial dilution method; format: functional; details: ATCC 6275, 72 h; in short: as §2
Proteus mirabilis [17] = experiment: Antibacterial activity against Proteus mirabilis after 72 hrs by serial sub-cultivation method; format: functional; in short: as §1
Salmonella typhimurium [18] = experiment: Antibacterial activity against Salmonella Typhimurium ATCC 13311 after 72 hrs by serial sub-cultivation method; format: functional, Salmonella enterica subsp. enterica serovar Typhimurium; details: Salmonella enterica, ATCC 13311, 72 h; in short: as §1
Aspergillus flavus [19] = experiment: Antifungal activity against Aspergillus flavus ATCC 9643 after 72 hrs by serial sub-cultivation method; format: functional; details: ATCC 9643, 72 h; in short: as §4
Listeria monocytogenes [20] = experiment: Antibacterial activity against Listeria monocytogenes NCTC 7973 after 72 hrs by serial sub-cultivation method; format: functional; details: NCTC 7973, 72 h; in short: as §1
Proteus mirabilis [21] = experiment: Antibacterial activity against Proteus mirabilis after 24 hrs; format: functional; in short: as §3
Salmonella typhimurium [22] = experiment: Antibacterial activity against Salmonella Typhimurium ATCC 13311 after 24 hrs; format: functional, Salmonella enterica subsp. enterica serovar Typhimurium; details: Salmonella enterica, ATCC 13311, 24 h; in short: as §3
Talaromyces funiculosus [23] = experiment: Antifungal activity against Penicillium funiculosum ATCC 36839 after 72 hrs by serial dilution method; format: functional; details: ATCC 36839, 72 h; in short: as §2
Aspergillus versicolor [24] = experiment: Antifungal activity against Aspergillus versicolor ATCC 11730 after 72 hrs by serial sub-cultivation method; format: functional; details: ATCC 11730, 72 h; in short: as §4
Fulvia fulva [25] = experiment: Antifungal activity against Fulvia fulva TK 5318 after 72 hrs by serial dilution method; format: functional; details: TK 5318, 72 h; in short: as §2
Micrococcus flavus [26] = experiment: Antibacterial activity against Micrococcus flavus ATCC 10240 after 72 hrs by serial sub-cultivation method; format: functional; details: ATCC 10240, 72 h; in short: as §1
Penicillium ochrochloron [27] = experiment: Antifungal activity against Penicillium ochrochloron ATCC 9112 after 72 hrs by serial sub-cultivation method; format: functional; details: ATCC 9112, 72 h; in short: as §4
Listeria monocytogenes [28] = experiment: Antibacterial activity against Listeria monocytogenes NCTC 7973 after 24 hrs; format: functional; details: NCTC 7973, 24 h; in short: as §3
Staphylococcus aureus [29] = experiment: Antibacterial activity against Staphylococcus aureus ATCC 6538 after 72 hrs by serial sub-cultivation method; format: functional; details: ATCC 6538, 72 h; in short: as §1
Trichoderma viride [30] = experiment: Antifungal activity against Trichoderma viride IAM 5061 after 72 hrs by serial sub-cultivation method; format: functional; details: IAM 5061, 72 h; in short: as §4
Aspergillus versicolor [31] = experiment: Antifungal activity against Aspergillus versicolor ATCC 11730 after 72 hrs by serial dilution method; format: functional; details: ATCC 11730, 72 h; in short: as §2
Bacillus cereus [32] = experiment: Antibacterial activity against Bacillus cereus clinical isolate after 72 hrs by serial sub-cultivation method; format: functional; in short: as §1

SMILES	MBC (Pseudomonas aeruginosa [1]) [µM]	MIC (Aspergillus flavus [2]) [µM]	MIC (Micrococcus flavus [3]) [µM]	MIC (Bacillus cereus [4]) [µM]	MIC (Penicillium ochrochloron [5]) [µM]	MBC (Escherichia coli [6]) [µM]	MFC (Talaromyces funiculosus [7]) [µM]	MIC (Pseudomonas aeruginosa [8]) [µM]	MIC (Aspergillus fumigatus [9]) [µM]	MFC (Fulvia fulva [10]) [µM]	MFC (Aspergillus niger [11]) [µM]	MIC (Trichoderma viride [12]) [µM]	MIC (Staphylococcus aureus [13]) [µM]	MFC (Aspergillus fumigatus [14]) [µM]	MIC (Escherichia coli [15]) [µM]	MIC (Aspergillus niger [16]) [µM]	MBC (Proteus mirabilis [17]) [µM]	MBC (Salmonella typhimurium [18]) [µM]	MFC (Aspergillus flavus [19]) [µM]	MBC (Listeria monocytogenes [20]) [µM]	also measured
O=C1N/C(=N/c2nc(C34CC5CC(CC(C5)C3)C4)cs2)S/C1=C\c1ccccc1[N+](=O)[O-]	43 (≈ 20.1 µg/mL)	16.1 (≈ 7.51 µg/mL)	21.5 (≈ 10 µg/mL)	10.8 (≈ 5.04 µg/mL)	10.8 (≈ 5.04 µg/mL)	43 (≈ 20.1 µg/mL)	21.5 (≈ 10 µg/mL)	21.5 (≈ 10 µg/mL)	10.8 (≈ 5.04 µg/mL)	10.8 (≈ 5.04 µg/mL)	21.5 (≈ 10 µg/mL)	10.8 (≈ 5.04 µg/mL)	16.1 (≈ 7.51 µg/mL)	21.5 (≈ 10 µg/mL)	21.5 (≈ 10 µg/mL)	16.1 (≈ 7.51 µg/mL)	64.5 (≈ 30.1 µg/mL)	43 (≈ 20.1 µg/mL)	21.5 (≈ 10 µg/mL)	43 (≈ 20.1 µg/mL)	MIC (Proteus mirabilis [21]): 43 µM (≈ 20.1 µg/mL); MIC (Salmonella typhimurium [22]): 21.5 µM (≈ 10 µg/mL); MIC (Talaromyces funiculosus [23]): 10.8 µM (≈ 5.04 µg/mL); MFC (Aspergillus versicolor [24]): 16.1 µM (≈ 7.51 µg/mL); MIC (Fulvia fulva [25]): 5.4 µM (≈ 2.52 µg/mL); MBC (Micrococcus flavus [26]): 43 µM (≈ 20.1 µg/mL); MFC (Penicillium ochrochloron [27]): 21.5 µM (≈ 10 µg/mL); MIC (Listeria monocytogenes [28]): 21.5 µM (≈ 10 µg/mL); MBC (Staphylococcus aureus [29]): 21.5 µM (≈ 10 µg/mL); MFC (Trichoderma viride [30]): 21.5 µM (≈ 10 µg/mL); MIC (Aspergillus versicolor [31]): 10.8 µM (≈ 5.04 µg/mL); MBC (Bacillus cereus [32]): 21.5 µM (≈ 10 µg/mL)
O=C1N/C(=N/c2nc(C34CC5CC(CC(C5)C3)C4)cs2)S/C1=C\c1ccc(O)cc1	45.8 (≈ 20 µg/mL)	11.5 (≈ 5.03 µg/mL)	22.9 (≈ 10 µg/mL)	17.2 (≈ 7.53 µg/mL)	17.2 (≈ 7.53 µg/mL)	45.8 (≈ 20 µg/mL)	22.9 (≈ 10 µg/mL)	22.9 (≈ 10 µg/mL)	11.5 (≈ 5.03 µg/mL)	22.9 (≈ 10 µg/mL)	22.9 (≈ 10 µg/mL)	11.5 (≈ 5.03 µg/mL)	17.2 (≈ 7.53 µg/mL)	22.9 (≈ 10 µg/mL)	22.9 (≈ 10 µg/mL)	11.5 (≈ 5.03 µg/mL)	68.7 (≈ 30.1 µg/mL)	17.2 (≈ 7.53 µg/mL)	22.9 (≈ 10 µg/mL)	45.8 (≈ 20 µg/mL)	MIC (Proteus mirabilis [21]): 45.8 µM (≈ 20 µg/mL); MIC (Salmonella typhimurium [22]): 11.5 µM (≈ 5.03 µg/mL); MIC (Talaromyces funiculosus [23]): 17.2 µM (≈ 7.53 µg/mL); MFC (Aspergillus versicolor [24]): 22.9 µM (≈ 10 µg/mL); MIC (Fulvia fulva [25]): 11.5 µM (≈ 5.03 µg/mL); MBC (Micrococcus flavus [26]): 45.8 µM (≈ 20 µg/mL); MFC (Penicillium ochrochloron [27]): 22.9 µM (≈ 10 µg/mL); MIC (Listeria monocytogenes [28]): 22.9 µM (≈ 10 µg/mL); MBC (Staphylococcus aureus [29]): 45.8 µM (≈ 20 µg/mL); MFC (Trichoderma viride [30]): 22.9 µM (≈ 10 µg/mL); MIC (Aspergillus versicolor [31]): 17.2 µM (≈ 7.53 µg/mL); MBC (Bacillus cereus [32]): 22.9 µM (≈ 10 µg/mL)

— ChEMBL document CHEMBL1157665, “Novel 4-thiazolidinone derivatives as potential antifungal and antibacterial drugs” (2010)
